Compound activity from PubChem.
In the library only some 4% were active in any assay of this set; here they are far more common.
TAAR1 ag: human TAAR1 agonism; Q96RJ0; CHO RD-HGA16 TAAR1, Fluo-8 calcium fluorescence; vehicle wells 0%, saturating PEA agonist 100%; activation, % at 3 µM; 360,000 compounds, 0.99% hits;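 active = activation above the mean activation of all test compounds in the run plus 3 SD, cut at about 38% in these data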
Target sequence (Q96RJ0 whole entry, looked up): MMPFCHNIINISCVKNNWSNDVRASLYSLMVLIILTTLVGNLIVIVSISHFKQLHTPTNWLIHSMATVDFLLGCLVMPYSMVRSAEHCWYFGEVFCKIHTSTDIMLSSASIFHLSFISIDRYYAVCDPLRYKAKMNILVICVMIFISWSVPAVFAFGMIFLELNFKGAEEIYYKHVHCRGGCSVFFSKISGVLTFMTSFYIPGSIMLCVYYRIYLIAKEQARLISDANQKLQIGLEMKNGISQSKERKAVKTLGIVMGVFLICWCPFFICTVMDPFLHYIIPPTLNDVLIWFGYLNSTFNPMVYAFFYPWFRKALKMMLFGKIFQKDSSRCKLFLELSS
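Test system: RD-HGA16 (CHO) cells co-expressing Gα16 and hTAAR1 / Benchmarks: DMSO vehicle as 0%, PEA at EC100 as 100% / Repeats: no replicates (n 1) / Measure: % activation from peak over basal fluorescence ratio, DMSO-to-PEA scaled / Timing: 17-24 h plating, Fluo-8 75 min 37 °C, 30 min RT / Technique: kinetic Fluo-8 calcium fluorescence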
OX1R antag-1: blocks the human orexin 1 receptor. O43613. CHO/OX1R cells, Fluo-8 calcium fluorescence, orexin A. inhibition, % at 5 µM. 330,000 compounds, 0.43% hits;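 active = inhibition above its plate's threshold, mean inhibition of all tested compounds on the plate plus 3 SD, cut at about 37% in these data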;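 also: 0% = orexin A challenge wells and 100% = SB-334867-A antagonist wells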
Target sequence (O43613 whole entry, looked up): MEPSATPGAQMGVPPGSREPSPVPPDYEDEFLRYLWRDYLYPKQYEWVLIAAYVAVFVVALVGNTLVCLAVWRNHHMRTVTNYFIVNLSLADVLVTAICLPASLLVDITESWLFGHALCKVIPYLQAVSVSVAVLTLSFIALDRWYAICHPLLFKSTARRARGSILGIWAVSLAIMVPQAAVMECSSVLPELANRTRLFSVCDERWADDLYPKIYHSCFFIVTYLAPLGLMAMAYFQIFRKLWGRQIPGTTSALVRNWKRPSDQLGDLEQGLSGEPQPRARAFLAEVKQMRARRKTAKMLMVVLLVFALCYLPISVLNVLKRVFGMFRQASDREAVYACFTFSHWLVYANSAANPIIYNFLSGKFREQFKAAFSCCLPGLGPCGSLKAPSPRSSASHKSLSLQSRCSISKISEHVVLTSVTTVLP
CHO parental Ca: counter-screen: ATP calcium response change in parental CHO cells; parental CHO-K1, ATP-induced calcium, Fluo-8 fluorescence; 330,000 compounds, 0.63% hits; inhibition, % at 5.6 µM;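 active = inhibition above that plate's mean sample inhibition plus 3 SD, cut at about 26% in these data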;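 also: 0% = ATP-challenged DMSO wells and 100% = DMSO wells without ATP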
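Assay system: parental CHO cells; Read-out basis: percent inhibition of ATP-evoked calcium rise, normalized to controls; Benchmarks: ATP and no-ATP DMSO wells; Compound dosing: single nominal dose of 5.6 µM per compound; Signal: Fluo-8 calcium dye fluorescence; Also added: ATP as calcium-mobilizing challenge; Repeats: singlicate.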
TAAR1 antag: human TAAR1 antagonism; Q96RJ0; CHO RD-HGA16 TAAR1, Fluo-8 calcium fluorescence, antagonist; inhibition, % at 3 µM; 360,000 compounds, 1.5% hits;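 active = inhibition above a per-plate cutoff, the mean inhibition of test compounds on that plate plus 3 SD, cut at about 49% in these data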;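 also: 0% = DMSO plus EC80 beta-PEA response and 100% = DMSO alone without agonist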
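Test system: hTAAR1-expressing CHO RD-HGA16 cells, Gα16-coupled; Probe or stimulus: EC80 β-phenethylamine stimulus; Compound dosing: single nominal final test compound concentration of 3 µM; Timing: 140 s kinetic read after compound, 140 s after agonist; Signal: Fluo-8 calcium-sensitive fluorescence; Measure: % inhibition of agonist calcium response; Controls: DMSO and EC80 PEA controls.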
OX1R antag-2: antagonists of human orexin 1 receptor (OX1R); O43613; OX1R-expressing cells, FRET antagonist read-out; inhibition, % at 6.6 µM; 330,000 compounds, 1.8% hits; in the data active = inhibition mostly above about 38%, no sharp cut-off; inactive = mostly below about 40%;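 also: 0% = agonist challenge alone and 100% = reference antagonist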
TAAR1 nonsel count: nonselective antagonism, TAAR1 counter-screen; counterscreen cell line, calcium fluorescence, antagonist mode; shares compounds with TAAR1 antag; 2,400 compounds, 77% hits; inhibition, % at 3 µM; in the data active = inhibition above about 22%;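 also: CHO-Ga16 host cells stimulated with ATP at an EC80 level; 0% = agonist EC80 plus vehicle and 100% = vehicle without agonist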
TAAR1 ant conf: human TAAR1 antagonism, confirmed; 2,400 compounds, 40% hits; TAAR1-expressing cells, fluorescence antagonist read-out; inhibition, % at 3 µM; shares compounds with TAAR1 antag; in the data active = inhibition above about 49%;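 also: CHO-Ga16 host cells challenged with agonist PEA near its EC80; 0% = agonist at EC80 plus vehicle and 100% = vehicle with no agonist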
Ga16 nonsel ag: counter-screen for TAAR1 antagonists: nonselective Ga16 agonists | 2,400 compounds, 18% hits | shares compounds with TAAR1 antag | activation, % at 3 µM | Ga16-expressing cells, calcium fluorescence, agonist counterscreen | AID 651953; in the data active = activation above about 12%;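 also: 0% = vehicle wells and 100% = saturating stimulus response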
TAAR1 ag count: TAAR1 agonism, antagonist counter-screen. activation, % at 3 µM. 2,400 compounds, 2% hits. shares compounds with TAAR1 antag. AID 651955. hTAAR1 cell line, fluorescence activation, agonist mode; in the data active = activation above about 37%;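 also: CHO cells stably expressing TAAR1 with calcium dye readout; 0% = DMSO vehicle and 100% = full agonist response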
Numbers without * were called inactive; . = not tested or not shown.

SMILES | TAAR1 ag | OX1R antag-1 | CHO parental Ca | TAAR1 antag | OX1R antag-2 | TAAR1 nonsel count | TAAR1 ant conf | Ga16 nonsel ag | TAAR1 ag count
CC(C)(C)OC(=O)N1CCC(C(=O)Nc2cccc(C(=O)NCCCCc3ccccc3)c2)CC1 | 16 | . | . | 66* | . | 37* | 44 | 13* | 12
O=C(Sc1ccc(Cl)cc1)c1ccccn1 | 0 | 5 | -10 | 7 | 6 | . | . | . | .
C#CCN1C(=O)[C@]2(OCCC=C[C@H]2C)c2ccccc21 | 0 | . | . | 3 | . | . | . | . | .
CC(C)(C)c1ccc(OCc2ccc(C(=O)N/N=C/c3ccc([N+](=O)[O-])cc3)o2)cc1 | 13 | -18 | -15 | 53* | 9 | 31* | 44 | 5 | 8
O=C(c1cc(C(=O)NCCc2ccccc2)c(=O)n(CCc2ccccc2)c1)c1cc(Cl)ccc1O | 16 | 7 | 21 | 65* | 11 | 38* | 61* | 6 | 3
Cc1cc(C)c(S(=O)(=O)N2CCN(C(=O)c3c(C)nn(-c4ccccc4)c3Cl)CC2)c(C)c1 | 13 | . | . | 68* | . | 35* | 46 | 8 | 5
CC(=O)CSc1nc2c(c(=O)[nH]c(=O)n2C)n1CCCc1ccccc1 | 0 | -24 | -11 | -2 | -9 | . | . | . | .
COc1cc2nc(CN(C)Cc3nc4ccccc4c(=O)[nH]3)[nH]c(=O)c2cc1OC | 7 | -3 | -11 | -17 | 11 | . | . | . | .
O=C(Nc1cccs1)OCCN1CCN(Cc2ccccc2)CCC1=O | 3 | 3 | -15 | 7 | 14 | . | . | . | .
Cc1ccc(N=C2NC(=O)/C(=C/c3cn(C)c4ccccc34)S2)cc1C | 18 | 10 | 20 | 20 | 14 | . | . | . | .
COc1ccc(/C=N/NC(=O)c2nc(-c3ccccc3)cc(-c3ccccc3)n2)cc1 | 16 | -20 | -38 | 56* | 12 | 25* | 42 | 5 | 4
Cc1ccccc1NC(=O)N(C)[C@H]1C[C@H]2c3[nH]c4c(-c5ccccc5)cccc4c3CCN2C(=O)[C@H]1[C@H](C)O | 16 | . | . | 57* | . | 29* | 35 | 6 | 4
O=C(c1c(F)cccc1F)N(C1CCCCC1)C1CCCCC1 | -3 | -38 | 25 | -15 | 13 | . | . | . | .
CCOc1ccccc1N1CCN(Cc2ccco2)CC1 | 2 | -22 | -8 | 2 | 21 | . | . | . | .
CCn1c(SCC(=O)N2CCc3ccccc32)nnc1-c1c[nH]c2ccccc12 | 11 | -13 | -37 | 55* | 31 | 16 | 34 | 6 | 8
CC(=O)Nc1cc(-c2ccccc2F)cn2c(-c3ccccc3)cnc12 | 4 | . | . | 68* | . | 28* | 47 | 10 | 14
O=C(NCCCN1CCOCC1)c1ccccc1N1C(=O)[C@@H]2Cc3c([nH]c4ccccc34)C(c3ccccc3)N2C1=O (stereo not given in full) | 3 | . | . | -5 | . | . | . | . | .
COc1ccccc1CCn1cnc(-c2cccc(Cl)c2)c1CC(C)C | 14 | . | . | 51* | . | 33* | 52* | 9 | 38*
CCN=C(Nc1cccc(F)c1)SC1CC(=O)N(c2ccc(OC)cc2)C1=O (stereo not given) | 15 | 0 | 1 | 72* | 20 | 34* | 55* | 7 | 6
CC1=CC(=O)C(C(C)=Nc2ccccc2[N+](=O)[O-])C(=O)O1 (stereo not given) | 0 | . | . | 18 | . | . | . | . | .
CN(CC(=O)NCc1ccc(F)cc1)S(=O)(=O)c1cccc2nsnc12 | 5 | -16 | -10 | -1 | 58 | . | . | . | .
CCN(CC)S(=O)(=O)c1ccc2oc(SCC(=O)NC3CC3)nc2c1 | 1 | -13 | -13 | 4 | 6 | . | . | . | .
C=C1N(c2cccc(Cl)c2)C(=O)OC1(C)C | 2 | -5 | 1 | -9 | 19 | . | . | . | .
COc1ccc(C(=O)Nc2cccc(/C(C)=N/NC(=O)c3ccc([N+](=O)[O-])c(C)c3)c2)cc1OC | 21 | -11 | -2 | 60* | 55 | 44* | 66* | 12* | 10
Cc1ccc(C(=O)NC(C)c2nc3ccccc3n2CC(=O)Nc2c(C)cc(C)cc2C)cc1 (stereo not given) | . | -29 | -13 | . | 6 | . | . | . | .
SMILES | TAAR1 ag | OX1R antag-1 | CHO parental Ca | TAAR1 antag | OX1R antag-2 | TAAR1 nonsel count | TAAR1 ant conf | Ga16 nonsel ag | TAAR1 ag count
O=C(CSc1nnc(Cc2cccs2)n1C1CCCCC1)N1CCCc2ccccc21 | 24 | -8 | -8 | 64* | 34 | 36* | 54* | 10 | 11
C[C@@H]1CN([C@@H](C)CO)C(=O)c2cc(Br)cnc2O[C@@H]1CN(C)Cc1ccccn1 | 4 | . | . | 3 | . | . | . | . | .
Cc1ccc(C)c(N2CCN(C(=O)C34CC5CC(C3)CC(n3nnc(C)n3)(C5)C4)CC2)c1 | 7 | -31 | -25 | 59* | -2 | 35* | 43 | 7 | 5
Cc1cc(Br)c(OCc2ccc(C(=O)N/N=C/c3ccc[nH]3)cc2)c(Br)c1 | . | 0 | -19 | . | 12 | 14 | . | 3 | .
Cc1ccc2cc(NC(=O)c3ccc(C(C)(C)C)cc3)ccc2n1 | 13 | -12 | -6 | 58* | 10 | 25* | 42 | 7 | 3
Cc1nc2ccc3nc(NC(=O)C4COc5ccccc5O4)sc3c2s1 (stereo not given) | 1 | -30 | -13 | 61* | 36 | 29* | 30 | 2 | 1
Cc1ccc(C(C(=O)NCc2ccc(F)cc2)N(Cc2ccco2)C(=O)c2snc(C(N)=O)c2N)o1 (stereo not given) | 22 | -19 | -8 | 63* | 11 | 31* | 62* | 11 | 24
COc1ccc(C(=O)OCC(=O)Nc2sccc2C(N)=O)cc1OC | 12 | -15 | -13 | 64* | 28 | 30* | 46 | 10 | 11
O=C(O)c1cccc(S(=O)(=O)Nc2cccc(S(=O)(=O)N3CCCC3)c2)c1 | 2 | -1 | -18 | 13 | 6 | . | . | . | .
COc1ccccc1N(CC(=O)NC1CCCC1)S(=O)(=O)c1cccc(C(F)(F)F)c1 | 0 | . | . | -11 | . | . | . | . | .
COc1ccccc1N(C)S(=O)(=O)c1ccc(C(=O)N(C)Cc2ccc(OC(F)F)cc2)cc1 | 15 | . | . | 85* | . | 45* | 74* | 13* | 11
O=C1NC2(CCCCCC2)C(=O)N1Cc1cccc([N+](=O)[O-])c1 | -2 | -7 | 3 | 101* | 8 | 0 | 5 | 1 | 5
CN1CCN(C(=O)c2cc3c(c(-c4cccc(C#CC(C)(C)O)c4)n2)[C@H](CCO)N(S(=O)C(C)(C)C)C3)CC1 (stereo not given in full) | 1 | . | . | 6 | . | . | . | . | .
